Data reported in ChEMBL document CHEMBL1124493, “Synthesis and tumor uptake of 5-82Br- and 5-131I-labeled 5-halo-1-(2-fluoro-2-deoxy-beta-D-ribofuranosyl)uracils” (J Med Chem, 1989).

What was measured:
Mus musculus [1] = test: Biodistribution of intravenously injected [131I]-labeled compound in heart of BDF1 female mice bearing subcutaneous Lewis lung carcinoma after 24 hours; assay type: ADME, organism-based; settings: in vivo, iv
Outline: (§1)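 Female BDF1 mice bearing subcutaneous Lewis lung carcinoma received a single intravenous dose of 0.5-1.8 μg of the 131I-labeled nucleoside (55-110 kBq). They were sacrificed at set times, and tissues were weighed wet and γ-counted. Activity is expressed as percent of injected dose per gram of wet tissue, given as mean ± standard deviation for six animals.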

Mus musculus [2] = species: Mus musculus; test: Other urinary compounds observed in BDF1 female mice bearing lewis lung tumor after 24 hr of injected [131I]-compound; assay type: functional, tissue-based; settings: Urine
Mus musculus [3] = test: Biodistribution of intravenously injected [131I]-labeled compound in tumor of BDF1 female mice bearing subcutaneous Lewis lung carcinoma after 0.50 hours; assay type: ADME, organism-based; settings: in vivo, iv, 0.5 h
Outline: (§2)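 Female BDF1 mice with subcutaneous Lewis lung carcinoma given i.v. 0.5-1.8 μg of 131I-labeled nucleoside (55-110 kBq). Killed at set times. Tissues weighed wet and γ-counted. Radioactivity expressed as percent injected dose per gram wet tissue, mean ± SD of six animals.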

Mus musculus [4] = test: Biodistribution of intravenously injected [131I]-labeled compound in muscle of BDF1 female mice bearing subcutaneous Lewis lung carcinoma after 2 hours; assay type: ADME, organism-based, Muscle tissue; settings: in vivo, iv; outline: as §2
Mus musculus [5] = test: Biodistribution of intravenously injected [131I]-labeled compound in muscle of BDF1 female mice bearing subcutaneous Lewis lung carcinoma after 8 hours; assay type: ADME, organism-based, Muscle tissue; settings: in vivo, iv; outline: as §2
Mus musculus [6] = test: Biodistribution of intravenously injected [131I]-labeled compound in blood of BDF1 female mice bearing subcutaneous Lewis lung carcinoma after 8 hours; assay type: ADME, organism-based; settings: in vivo, iv; outline: as §1
Mus musculus [7] = test: Biodistribution of intravenously injected [131I]-labeled compound in heart of BDF1 female mice bearing subcutaneous Lewis lung carcinoma after 0.50 hours; assay type: ADME, organism-based; settings: in vivo, iv, 0.5 h; outline: as §1
Mus musculus [8] = species: Mus musculus; test: Urinary [131I]- compound observed in BDF1 female mice bearing lewis lung tumor after 2-3 hr of injected [131I]-compound; assay type: functional, tissue-based; settings: Urine
Mus musculus [9] = test: Biodistribution of intravenously injected [131I]-labeled compound in kidney of BDF1 female mice bearing subcutaneous Lewis lung carcinoma after 24 hours; assay type: ADME, organism-based; settings: in vivo, iv; outline: as §1
Mus musculus [10] = test: Biodistribution of intravenously injected [131I]-labeled compound in lung of BDF1 female mice bearing subcutaneous Lewis lung carcinoma after 8 hours; assay type: ADME, organism-based; settings: in vivo, iv; outline: as §1
Mus musculus [11] = test: Biodistribution of intravenously injected [131I]-labeled compound in muscle of BDF1 female mice bearing subcutaneous Lewis lung carcinoma after 1 hours; assay type: ADME, organism-based, Muscle tissue; settings: in vivo, iv; outline: as §2
Mus musculus [12] = species: Mus musculus; test: Urinary iodide observed in BDF1 female mice bearing lewis lung tumor after 6-7 hr of injected [131I]-compound; assay type: functional, tissue-based; settings: Urine
Mus musculus [13] = test: Biodistribution of intravenously injected [131I]-labeled compound in heart of BDF1 female mice bearing subcutaneous Lewis lung carcinoma after 0.25 hours; assay type: ADME, organism-based; settings: in vivo, iv; outline: as §1
Mus musculus [14] = species: Mus musculus; test: Other urinary compounds observed in BDF1 female mice bearing lewis lung tumor after 6-7 hr of injected [131I]-compound; assay type: functional, tissue-based; settings: Urine
Mus musculus [15] = species: Mus musculus; test: Urinary iodide observed in BDF1 female mice bearing lewis lung tumor after 0-0.5 hr of injected [131I]-compound; assay type: functional, tissue-based; settings: Urine
Mus musculus [16] = test: Biodistribution of intravenously injected [131I]-labeled compound in lung of BDF1 female mice bearing subcutaneous Lewis lung carcinoma after 1 hours; assay type: ADME, organism-based; settings: in vivo, iv; outline: as §1
Mus musculus [17] = test: Biodistribution of intravenously injected [131I]-labeled compound in gut of BDF1 female mice bearing subcutaneous Lewis lung carcinoma after 0.25 hours; assay type: ADME, organism-based; settings: in vivo, iv; outline: as §1
Mus musculus [18] = test: Biodistribution of intravenously injected [131I]-labeled compound in heart of BDF1 female mice bearing subcutaneous Lewis lung carcinoma after 8 hours; assay type: ADME, organism-based; settings: in vivo, iv; outline: as §1
Mus musculus [19] = test: Biodistribution of intravenously injected [131I]-labeled compound in gut of BDF1 female mice bearing subcutaneous Lewis lung carcinoma after 4 hours; assay type: ADME, organism-based; settings: in vivo, iv; outline: as §1
Mus musculus [20] = test: Biodistribution of intravenously injected [131I]-labeled compound in muscle of BDF1 female mice bearing subcutaneous Lewis lung carcinoma after 0.25 hours; assay type: ADME, organism-based, Muscle tissue; settings: in vivo, iv; outline: as §1
Mus musculus [21] = species: Mus musculus; test: Other urinary compounds observed in BDF1 female mice bearing lewis lung tumor after 0-0.5 hr of injected [131I]-compound; assay type: functional, tissue-based; settings: Urine
Mus musculus [22] = test: Biodistribution of intravenously injected [82Br]-labeled compound in tumor of BDF1 female mice bearing subcutaneous Lewis lung carcinoma after 0.50 hours; assay type: ADME, organism-based; settings: in vivo, iv, 0.5 h
Mus musculus [23] = test: Biodistribution of intravenously injected [82Br]-labeled compound in spleen of BDF1 female mice bearing subcutaneous Lewis lung carcinoma after 0.50 hours; assay type: ADME, organism-based; settings: in vivo, iv, 0.5 h
Outline: (§3)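 Female BDF1 mice with subcutaneous Lewis lung carcinoma given an iv injection of [82Br]-labelled nucleoside, 47-130 μg carrying 20-60 kBq 82Br. Tissues were excised, weighed wet and γ-counted. Values are percent injected dose per gram of wet tissue, mean ± standard deviation of six animals, with organ-to-tumour ratios derived.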

Mus musculus [24] = test: Biodistribution of intravenously injected [82Br]-labeled compound in bone of BDF1 female mice bearing subcutaneous Lewis lung carcinoma after 0.5 hours; assay type: ADME, organism-based, Bone element; settings: in vivo, iv
Outline: (§4)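 82Br-labeled nucleoside given intravenously to female BDF1 mice bearing subcutaneous Lewis lung carcinoma, at 47-130 μg carrying 20-60 kBq. Mice sacrificed at each time point. Wet-weighed tissues γ-counted. Values are percent injected dose per gram wet tissue, mean ± SD, n = 6.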

Mus musculus [25] = test: Biodistribution of intravenously injected [82Br]-labeled compound in bone of BDF1 female mice bearing subcutaneous Lewis lung carcinoma after 0.25 hours; assay type: ADME, organism-based, Bone element; settings: in vivo, iv; outline: as §4
Mus musculus [26] = test: Biodistribution of intravenously injected [82Br]-labeled compound in liver of BDF1 female mice bearing subcutaneous Lewis lung carcinoma after 4 hours; assay type: ADME, organism-based; settings: in vivo, iv; outline: as §3
Mus musculus [27] = test: Biodistribution of intravenously injected [82Br]-labeled compound in heart of BDF1 female mice bearing subcutaneous Lewis lung carcinoma after 2 hours; assay type: ADME, organism-based; settings: in vivo, iv; outline: as §3
Mus musculus [28] = test: Biodistribution of intravenously injected [82Br]-labeled compound in muscle of BDF1 female mice bearing subcutaneous Lewis lung carcinoma after 0.25 hours; assay type: ADME, organism-based, Muscle tissue; settings: in vivo, iv; outline: as §3
Mus musculus [29] = test: Biodistribution of intravenously injected [82Br]-labeled compound in heart of BDF1 female mice bearing subcutaneous Lewis lung carcinoma after 0.25 hours; assay type: ADME, organism-based; settings: in vivo, iv; outline: as §3
Mus musculus [30] = test: Biodistribution of intravenously injected [82Br]-labeled compound in lung of BDF1 female mice bearing subcutaneous Lewis lung carcinoma after 1 hours; assay type: ADME, organism-based; settings: in vivo, iv; outline: as §3
Mus musculus [31] = test: Biodistribution of intravenously injected [82Br]-labeled compound in muscle of BDF1 female mice bearing subcutaneous Lewis lung carcinoma after 2 hours; assay type: ADME, organism-based, Muscle tissue; settings: in vivo, iv; outline: as §3
Mus musculus [32] = test: Biodistribution of intravenously injected [82Br]-labeled compound in stomach of BDF1 female mice bearing subcutaneous Lewis lung carcinoma after 0.25 hours; assay type: ADME, organism-based; settings: in vivo, iv
Mus musculus [33] = test: Biodistribution of intravenously injected [82Br]-labeled compound in spleen of BDF1 female mice bearing subcutaneous Lewis lung carcinoma after 2 hours; assay type: ADME, organism-based; settings: in vivo, iv
Mus musculus [34] = test: Biodistribution of intravenously injected [82Br]-labeled compound in bone of BDF1 female mice bearing subcutaneous Lewis lung carcinoma after 24 hours; assay type: ADME, organism-based, Bone element; settings: in vivo, iv; outline: as §4
Mus musculus [35] = test: Biodistribution of intravenously injected [82Br]-labeled compound in liver of BDF1 female mice bearing subcutaneous Lewis lung carcinoma after 0.50 hours; assay type: ADME, organism-based; settings: in vivo, iv, 0.5 h; outline: as §3
Mus musculus [36] = test: Biodistribution of intravenously injected [82Br]-labeled compound in liver of BDF1 female mice bearing subcutaneous Lewis lung carcinoma after 8 hours; assay type: ADME, organism-based; settings: in vivo, iv; outline: as §3
Mus musculus [37] = test: Biodistribution of intravenously injected [82Br]-labeled compound in blood of BDF1 female mice bearing subcutaneous Lewis lung carcinoma after 0.25 hours; assay type: ADME, organism-based; settings: in vivo, iv; outline: as §4
Mus musculus [38] = test: Biodistribution of intravenously injected [82Br]-labeled compound in heart of BDF1 female mice bearing subcutaneous Lewis lung carcinoma after 4 hours; assay type: ADME, organism-based; settings: in vivo, iv; outline: as §3
Mus musculus [39] = test: Biodistribution of intravenously injected [82Br]-labeled compound in kidney of BDF1 female mice bearing subcutaneous Lewis lung carcinoma after 8 hours; assay type: ADME, organism-based; settings: in vivo, iv; outline: as §3

SMILES: O=c1[nH]c(=O)n([C@@H]2O[C@H](CO)[C@@H](O)[C@H]2F)cc1I
- Injected dose/g (Mus musculus [1]): 0.1%
- Radioactive constituents (Mus musculus [2]): 0%
- Injected dose/g (Mus musculus [3]): 3.7%
- Injected dose/g (Mus musculus [4]): 1.3%
- Injected dose/g (Mus musculus [5]): 0.7%
- Injected dose/g (Mus musculus [6]): 4.1%
- Injected dose/g (Mus musculus [7]): 6.4%
- Radioactive constituents (Mus musculus [8]): 82.8%
- Injected dose/g (Mus musculus [9]): 0.14%
- Injected dose/g (Mus musculus [10]): 2.6%
- Injected dose/g (Mus musculus [11]): 2.3%
- Radioactive constituents (Mus musculus [12]): 39.8%
- Injected dose/g (Mus musculus [13]): 7%
- Radioactive constituents (Mus musculus [14]): 0%
- Radioactive constituents (Mus musculus [15]): 4.7%
- Injected dose/g (Mus musculus [16]): 7%
- Injected dose/g (Mus musculus [17]): 3.1%
- Injected dose/g (Mus musculus [18]): 1.6%
- Injected dose/g (Mus musculus [19]): 2.1%
- Injected dose/g (Mus musculus [20]): 2.5%
- Radioactive constituents (Mus musculus [21]): 2.6%

SMILES: O=c1[nH]c(=O)n([C@H]2O[C@@H](CO)[C@H](O)[C@H]2F)cc1Br
- Injected dose/g (Mus musculus [22]): 0.95%
- Injected dose/g (Mus musculus [23]): 0.59%
- Injected dose/g (Mus musculus [24]): 0.3%
- Injected dose/g (Mus musculus [25]): 0.52%
- Injected dose/g (Mus musculus [26]): 0.23%
- Injected dose/g (Mus musculus [27]): 0.48%
- Injected dose/g (Mus musculus [28]): 0.89%
- Injected dose/g (Mus musculus [29]): 1.61%
- Injected dose/g (Mus musculus [30]): 0.52%
- Injected dose/g (Mus musculus [31]): 0.19%
- Injected dose/g (Mus musculus [32]): 1.29%
- Injected dose/g (Mus musculus [33]): 0.35%
- Injected dose/g (Mus musculus [34]): 0.14%
- Injected dose/g (Mus musculus [35]): 0.65%
- Injected dose/g (Mus musculus [36]): 0.28%
- Injected dose/g (Mus musculus [37]): 2.68%
- Injected dose/g (Mus musculus [38]): 0.49%
- Injected dose/g (Mus musculus [39]): 0.53%
